# Screening results (PubChem BioAssay)
# NTR1 ag = agonists of human NTR1, primary screen, imaging, U2OS cells, beta-arrestin-GFP, high content | actives 0.17% (n = 330,000) | AID 493036, 2011 | Neurotensin receptor type 1 (Homo sapiens), P30989 | activation, % at 20 µM | NTR1-U2OS beta-arrestin-GFP spot imaging, agonist mode;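 active means activation at or above 40% of the spot to cytoplasm intensity ratio, with at least 20 cells analyzed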
# aDG glyco act = activators of alpha-DG glycosylation, primary screen, uHTS, Pro5-aDG cells, AlphaScreen | alpha-DG glycosylation AlphaScreen (IIH6); 0% Pro5, 100% B10-LARGE cell signal | activation, % at 10 µM | actives 0.22% (n = 360,000) | AID 624168, 2012;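 active means activation of at least 8% versus controls, or a plate z-score of at least 8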;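 further: Pro5 are CHO cells carrying HIG-tagged alpha-DG that lacks glycosylation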
# MC4R ag barr = MC4R agonists recruiting beta-arrestin, primary screen, cell-based, luminescence, agonist arm of biased-ligand search. U2OS MC4R beta-arrestin complementation; percent of melanotan II response, DMSO zero. Melanocortin receptor 4 (Homo sapiens), P32245. activation, % at 8.9 µM. AID 540308, 2011. actives 0.98% (n = 360,000);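 active means activation above a per-plate cutoff, the mean activation of sample wells on that plate plus 3 SD, cut at about 8% in these data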
# Target sequence (P32245 whole entry, looked up): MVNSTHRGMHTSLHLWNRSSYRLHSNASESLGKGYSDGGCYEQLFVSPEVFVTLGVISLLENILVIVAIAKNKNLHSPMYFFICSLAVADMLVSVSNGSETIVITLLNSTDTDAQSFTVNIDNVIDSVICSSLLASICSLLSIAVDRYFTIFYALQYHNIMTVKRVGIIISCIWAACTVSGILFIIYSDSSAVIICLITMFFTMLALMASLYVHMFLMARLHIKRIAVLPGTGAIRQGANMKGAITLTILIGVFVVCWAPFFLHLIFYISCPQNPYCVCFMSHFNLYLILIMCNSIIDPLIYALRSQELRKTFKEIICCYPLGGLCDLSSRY
# MC4R antagonist = MC4R antagonists of cAMP signaling, primary screen, cell-based, TR-FRET, antagonist arm of biased-ligand search; Melanocortin receptor 4 (Homo sapiens), P32245; MC4R-expressing cells, MTII-stimulated cAMP, LANCE TR-FRET; inhibition, % at 6.5 µM; actives 0.48% (n = 360,000);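 active means inhibition above its plate's cutoff, the mean of tested wells on that plate plus 3 SD, cut at about 29% in these data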
#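 Test system: U2OS cells stably expressing human melanocortin 4 receptor (MC4R); also added: Melanotan II challenge; compound: 6.5 µM single dose; timing: 30-min compound preincubation, 1-h Melanotan II challenge, 1-h detection, room temperature; signal: Eu-cAMP/anti-cAMP TR-FRET, emission 671 nm; repeats: one well per compound, no replicates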
# TbMetRS inhib = T. brucei MetRS inhibitors, primary screen, biochemical, luminescence; methionyl-tRNA synthetase (Trypanosoma brucei brucei); inhibition, % at 11.9 µM; actives 0.4% (n = 360,000); purified T. brucei MetRS, ATP depletion, Kinase-Glo luminescence;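 active means inhibition above a per-plate cutoff of the control wells' mean inhibition plus 3 SD, cut at about 5.5% in these data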
#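 assay system = parasite MetRS enzyme | timing = 15 min preincubation, 2 h reaction, all 25 °C | evaluation = percent inhibition relative to median high and low control wells | medium = HEPES buffer containing pyrophosphatase, BSA, spermine, DTT | compound = single dose, 11.9 µM final nominal, 0.9% final DMSO | detection = Kinase-Glo luminescence, ATP depletion format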
# H9c2 TAG inh = inhibitors of triacylglycerol accumulation, primary screen, cell-based, uHTS, fluorescence, H9c2; H9c2 cells, Nile Red lipid (TAG) fluorescence; cells loaded with 200 µM oleic acid; inhibition, % at 12.5 µM; actives 0.66% (n = 230,000); AID 651582, 2012;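 active means pattern-corrected inhibition of lipid staining of at least 50% with the nuclear-stain viability signal not falling by more than 50%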
# MC4R barr conf = MC4R beta-arrestin agonists, retest, confirmation, cell-based, luminescence, U2OS. shares compounds with MC4R ag barr. U2OS MC4R beta-arrestin recruitment; scaled DMSO 0%, Melanotan II 100%. activation, % at 8.9 µM. actives 31% (n = 2,400). AID 602192, 2012;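 active means mean activation across replicates above the hit cutoff set in the earlier primary screen, cut at about 8% in these data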
# MOR DOR agonist = agonists of MOR-DOR heterodimerization, counter-screen for MC4R biased agonist project, cell-based, luminescence. U2OS PathHunter beta-arrestin, beta-gal luminescence; percent of deltorphin B response, DMSO zero. AID 602194, 2012. activation, % at 9.2 µM. actives 5.8% (n = 2,400). shares compounds with MC4R ag barr;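 active means mean activation across replicates exceeds the hit threshold derived in the earlier primary screen, cut at about 18% in these data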
# Hits are given with their value; 0 = inactive; - = no result shown. This is a sample that favours compounds with a hit; in the whole collection about 2.4% have one here.
SMILES,NTR1 ag,aDG glyco act,MC4R ag barr,MC4R antagonist,TbMetRS inhib,H9c2 TAG inh,MC4R barr conf,MOR DOR agonist
CCn1cc([N+](=O)[O-])c(C(=O)N2N=C(c3cccc4ccccc34)CC2c2ccccc2O)n1 (configuration not stated),0,0,0,0,0,0,-,-
CC(=O)Nc1cc(-c2cccc(NS(C)(=O)=O)c2)cn2c(-c3cccc(C(C)=O)c3)cnc12,-,0,0,0,0,0,-,-
CNC(=O)C(=O)NCCN1CCN(C(=O)c2ccc([N+](=O)[O-])cc2)CC1,0,0,0,0,0,0,-,-
O=C1CC(c2ccc(O)cc2)Oc2cc(O)cc(O)c21 (configuration not stated),0,0,0,0,0,0,-,-
CCCC(=O)Nc1ccc2oc(-c3cccnc3)nc2c1,0,0,0,0,0,0,-,-
Cc1cc(C)n2c(Nc3ccc4c(c3)OCCO4)c(CCc3ccccc3)nc2n1,-,0,-,-,0,-,-,-
Cc1cccnc1C(NC(=O)C1CCN(Cc2ccc(Oc3ccccc3)cc2)CC1)c1ccc(F)cc1 (configuration not stated),-,0,0,0,0,0,-,-
S=C(Nc1ccccc1)N1CCn2c1nc1ccccc12,0,0,24,0,0,-,0,-
CC(=O)Oc1ccc(N(C(C)=O)S(=O)(=O)c2ccccc2)c2ccccc12,-,0,0,0,0,0,-,-
CCOC(=O)CNC(=O)c1cc(-c2ccccn2)nc2c(C)c(Cl)ccc12,0,0,30,0,0,0,0,0
Cc1ccsc1CNc1ncnc2ccc(-c3c(C)noc3C)cc12,0,0,0,0,0,0,-,-
Fc1cccc(Cl)c1/C=N/Nc1c(Cl)cncc1Cl,0,0,10,0,0,-,0,0
COc1ccccc1-c1cc(C(=O)Nc2cc(C)n(Cc3ccc(Cl)cc3)n2)no1,0,0,21,0,0,-,15,0
CCc1ccc(C2CC(c3ccccc3Cl)Nc3nc(N)nn32)cc1 (configuration not stated),0,0,19,0,0,0,14,0
COc1ccc(-c2cc(NC(C)=O)c3ncc(-c4ccccc4)n3c2)c(OC)c1,-,0,32,0,0,0,37,0
CCOCC(=O)Nc1c(C(=O)Nc2ccc(OC)cc2OC)oc2ccccc12,0,0,13,0,0,-,9.9,0
Cc1cc(NC(=O)CCCOc2ccc(Cl)cc2Cl)no1,0,0,17.5,0,0,-,0,0
CCCCc1ccc(NS(=O)(=O)c2cccs2)cc1,0,0,17,0,0,-,8.5,0
CCOC(=O)c1csc(-c2ccc(COC(=O)c3ccccc3)o2)n1,-,0,-,-,0,-,-,-
Cc1cc(C(=O)Nc2ccc(N3CCCC3)c(Cl)c2)ccc1[N+](=O)[O-],0,0,0,0,0,0,-,-
COCCCNC(=O)c1c(NC(=O)C2COc3ccccc3O2)sc2c1CCCC2 (configuration not stated),0,0,11.3,0,0,0,0,0
COc1ccc(-c2nn(-c3ccccc3)cc2/C=C/C(=O)OCC(=O)Nc2ccc(C#N)cc2)cc1,0,0,10,0,0,-,0,0
CC(C)NS(=O)(=O)c1ccc(OCC(=O)NCCC2=CCCCC2)cc1,0,0,0,0,0,-,-,-
COc1ccc(/C=N/NC(=S)Nc2cc(C(F)(F)F)ccc2Cl)cc1,0,0,24,0,0,0,0,0
COc1ccc(NC(=O)c2cc(-c3cc(F)ccc3OC)n[nH]2)cn1,-,0,0,0,0,0,-,-
SMILES,NTR1 ag,aDG glyco act,MC4R ag barr,MC4R antagonist,TbMetRS inhib,H9c2 TAG inh,MC4R barr conf,MOR DOR agonist
O=C(NC(=S)Nc1ccc2c(c1)OCO2)c1ccc(Cl)cc1,0,0,11.2,0,0,-,0,0
O=C(c1cccs1)N1N=C(c2ccccc2)CC1c1ccccc1O (configuration not stated),0,0,13,0,0,0,0,0
COC(=O)C1=CN(c2ccc(OC)cc2)C(N)=C(C#N)C1c1ccccc1F (configuration not stated),-,0,-,-,0,-,-,-
CCOC(=O)C1=C(N)c2ccccc2CC1C(C)C (configuration not stated),0,0,11,0,0,0,0,0
COc1ccc2nc(C)cc(SCC(=O)NNC(=O)COc3ccc(C)cc3)c2c1,0,0,10,0,0,-,0,0
Cn1c(C(=O)OCC(=O)NCc2cccs2)cc2sccc21,0,0,10.2,0,0,-,0,0
COc1ccc(-c2n[nH]c(=S)n2/N=C/C=C/c2ccccc2OC)cc1,0,0,11.2,0,0,-,0,0
COc1ccc(-c2nc(-c3ccc(Br)o3)no2)cc1,0,0,13,0,0,0,0,0
Cc1cc(-n2c(SCC(=O)NCc3cccs3)nc3n[nH]c(C)c3c2=N)ccc1Cl,0,0,13,0,0,-,0,0
CCc1ccc(/C=C2/C(=O)N(c3ccccc3)C(=S)N2CC(=O)OC)s1,0,0,10,0,0,-,0,0
O=C(COC(=O)c1ccc2c(c1)C(=O)N(CCc1ccccc1)C2=O)Nc1ccc(OC(F)F)cc1,0,0,13,0,0,0,10,0
